For 14 compounds, Activity, GI50 and MTD results are on record in ChEMBL document CHEMBL3856274, “Sydnone Cycloaddition Route to Pyrazole-Based Analogs of Combretastatin A4” (J Med Chem, 2016).

Data set [1] relates to HUVEC. The data set can be described thus: Disruption of interphase microtubule in HUVEC assessed as change in cell morphology at 250 nM after 30 mins by DAPI staining-based immunofluorescence assay. The following applies: Homo sapiens. The gist of the method:
(§1)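 HUVECs (supplemented medium, 10% FCS final, used up to 5 passages) plated on fibronectin-coated chamber slides at 2.5 × 10^4 or 5 × 10^4 cells/well. Treated with drug (dilutions in EBM from 20 mM DMSO stock) or vehicle for 30 min. Then fixed in 3.7% formalin, permeabilized in 0.1% Triton X-100, and stained for β-tubulin (antibody), F-actin (phalloidin) and nuclei (DAPI).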

Data set [2] concerns HUVEC. The data set is described as follows: Disruption of interphase microtubule in HUVEC assessed as change in cell shape at 250 nM after 30 mins by DAPI staining-based immunofluorescence assay. The settings on record: Homo sapiens. Put shortly: as §1
For data set [3], the system named is HUVEC. The data set can be described thus: Growth inhibition of HUVEC after 72 hrs by crystal violet staining-based assay. It is filed as functional. The settings on record: Homo sapiens. The gist of the method:
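HUVECs at 5 × 10^3/well on gelatin-coated plates were allowed to adhere for 24 h, then given a drug concentration series in EBM (≥8 wells per concentration) for 72 h at 37 °C. Cells were fixed in 3.7% formalin and stained with 1% crystal violet, which was solubilized in 10% acetic acid and read at A590 with background correction. % growth inhibition from ≥3 independent experiments was plotted against log concentration to give GI50.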

The test system of data set [4] is HUVEC. The data set can be described thus: Activation of ROCK in HUVEC assessed as phosphorylation of myosin light chain at 50 to 500 nM after 15 mins by Western blot method. The following applies: Homo sapiens. It is filed as cell-based. The gist of the method:
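HUVECs seeded on gelatin at 5 × 10^4 cells/well and grown 7 days without medium change. Drugs diluted in EBM from 20 mM DMSO stock and applied 15 min. Proteins extracted in LDS buffer. Western blot for dually phosphorylated MLC, with actin reprobe for loading. Band intensity given as fold-change over vehicle. Mean of 3-4 independent experiments ± SEM.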
Background: Immunoblotting shows a protein as a band on a membrane.

For a further data set, the system named is SW1222. The data set is described as follows: Induction of necrosis in human SW1222 cells xenografted in SCID mouse at 0.227 mmol/kg administered as single dose measured after 24 hrs by hematoxylin/eosin staining-based microscopic method. The format is functional, cell-based. Put shortly: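 SW1222 cells (5 × 10^6) injected s.c. into the rear dorsum of female SCID mice (8–12 weeks). Tumours treated at about 8 mm mean diameter with a single dose of 0.227 mmol/kg in […]/NaCl, 10 mL/kg. Tumours excised at 24 h. Necrosis scored on 5 µm H&E sections by Chalkley point counting.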
On the technique in general: Xenograft models place foreign cells or tissue in a host animal.

The test system of data set [5] is HUVEC. The data set is described as follows: Disruption of interphase microtubule in HUVEC assessed as formation of actin stress fiber at 250 nM after 30 mins by phalloidin/DAPI staining-based immunofluorescence assay. It is filed as cell-based. The settings on record: Homo sapiens. Put shortly:
(§2)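 HUVECs seeded on fibronectin-coated chamber slides. Drug diluted in EBM from 20 mM DMSO stock. Exposure 250 nM for 30 min or 1 µM for 90 min. Fixed in 3.7% formalin and permeabilised in 0.1% Triton X-100. Stained for β-tubulin by antibody, F-actin by phalloidin and nuclei by DAPI, then imaged by immunofluorescence.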

Data set [6] relates to HUVEC. The data set can be described thus: Induction of HUVEC monolayer permeability assessed as increase in passage of FITC-dextran through cell monolayer at 50 nM preincubated for 30 mins followed by compound washout and addition of FITC-dextran for 30 mins by fluorescence assay. The following applies: Homo sapiens. The format is functional, cell-based. Put shortly: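 HUVECs seeded at 5 × 10^4 per fibronectin-coated 3 µm-pore insert and cultured 5 days to a confluent monolayer. Drug 50 nM for 30 min at 37 °C, then replaced with FITC-dextran (0.8 mg/mL) for 30 min. Lower-well fluorescence read at ex 488/em 525 and expressed as % of a cell-free insert. Mean of 3 independent experiments ± SEM.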

Data set [7] has as its system HUVEC. The data set can be described thus: Disruption of interphase microtubule in HUVEC assessed as formation of actin stress fiber at 250 nM preincubated for 30 mins followed by compound washout measured after 60 mins by DAPI staining-based immunofluorescence assay. The format is cell-based. The settings on record: Homo sapiens. Put shortly:
(§3)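 HUVECs on fibronectin-coated chamber slides were exposed to 250 nM drug or vehicle for 30 min at 37 °C. Cells were washed four times with serum-containing medium, incubated 30 min, washed again and incubated a further 30 min (60 min recovery). They were then fixed in 3.7% formalin, permeabilized with 0.1% Triton X-100, and stained for β-tubulin, F-actin (phalloidin) and DAPI.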

In data set [8] the test system is HUVEC. The data set can be described thus: Disruption of interphase microtubule in HUVEC assessed as change in cell shape and morphology at 250 nM preincubated for 30 mins followed by compound washout measured after 60 mins by DAPI staining-based immunofluorescence assay. The following applies: Homo sapiens. The gist of the method:
as §3

Data set [9] can be described thus: Toxicity in SCID mouse. The following applies: in vivo. The format is organism-based.
In data set [10] the test system is HUVEC. The data set can be described thus: Disruption of interphase microtubule in HUVEC assessed as change in cell morphology at 1 uM after 90 mins by DAPI staining-based immunofluorescence assay. The settings on record: Homo sapiens. Put shortly:
as §2

Data set [11] has as its system HUVEC. The data set is described as follows: Disruption of interphase microtubule in HUVEC assessed as formation of actin stress fiber at 1 uM after 90 mins by phalloidin/DAPI staining-based immunofluorescence assay. The format is cell-based. The settings on record: Homo sapiens. Put shortly:
as §2

Active and inactive are the calls of the source. The calls are words filed in the database; no cut-off is given here. Some results are limits rather than exact numbers.

One may read the GI50 as the concentration giving 50% growth inhibition. Low readings indicate greater sensitivity of the cells, high ones lower sensitivity of the cells. As for `COc1ccc(-c2ccnn2-c2cc(OC)c(OC)c(OC)c2)cc1O`, the outcome in the data set on HUVEC [1] and in the data set on HUVEC [2] was Active. The GI50 in the data set with HUVEC [3] was 28 nM.
In the case of `COc1ccc(-c2c(-c3cc(OC)c(OC)c(OC)c3)cnn2Cc2ccccc2)cc1O`, in the data set with HUVEC [3], the GI50 was more than 750 nM.
In the data set with HUVEC [3], `COc1ccc(-c2nn(Cc3ccccc3)cc2-c2cc(OC)c(OC)c(OC)c2)cc1O` registered a GI50 of more than 2000 nM.
As for `COc1ccc(/C=C\c2cc(OC)c(OC)c(OC)c2)cc1OP(=O)(O)O` [FOSBRETABULIN DISODIUM], the result with HUVEC [4], with HUVEC [1], in the data set with SW1222, with HUVEC [5] and with HUVEC [6] was Active. The compound further gave a GI50 in the data set on HUVEC [3] of 8 nM.
In the data set with HUVEC [3], `COc1ccc(-c2cn[nH]c2-c2cc(OC)c(OC)c(OC)c2)cc1O` yielded a GI50 of more than 5000 nM.
In the case of `COc1ccc(-c2cnn(C)c2-c2cc(OC)c(OC)c(OC)c2)cc1O`, in the data set with HUVEC [3], it took 68 nM to inhibit growth by half (GI50). This counts as double-digit nanomolar.
Regarding `COc1ccc(-n2nccc2-c2cc(OC)c(OC)c(OC)c2)cc1O`, the GI50 in the data set with HUVEC [3] is more than 750 nM.
In the case of `COc1ccc(-c2nn(C)cc2-c2cc(OC)c(OC)c(OC)c2)cc1O`, the GI50 in the data set with HUVEC [3] amounted to 256 nM. This lies in the sub-micromolar range.
`COc1ccc(-c2[nH]ncc2-c2cc(OC)c(OC)c(OC)c2)cc1O`: the outcome with HUVEC [4], in the data set with HUVEC [1], with HUVEC [7], in the data set on HUVEC [8], in the data set on SW1222 and in the data set on HUVEC [2] was Active. The result in the data set with HUVEC [6] was Active. This compound also registered an MTD in [9] of more than 162 mg/kg. In the data set on HUVEC [3], this compound returned a GI50 of 7 nM.
In the data set on HUVEC [3], `COc1ccc(-c2cn(Cc3ccccc3)nc2-c2cc(OC)c(OC)c(OC)c2)cc1O` showed a GI50 of more than 5000 nM.
In the case of `COc1cc2c(c(OC)c1OC)-c1ccc(OC)c(=O)cc1[C@@H](NC(C)=O)CC2` [COLCHICINE], the result in the data set on HUVEC [10] and in the data set with HUVEC [11] was Active. The compound further showed a GI50 with HUVEC [3] of 25 nM.
For the compound `COc1ccc(-c2cnn(Cc3ccccc3)c2-c2cc(OC)c(OC)c(OC)c2)cc1O`, the GI50 with HUVEC [3] is more than 2500 nM.
Same read-out and setting: to `COc1ccc(-c2cn(C)nc2-c2cc(OC)c(OC)c(OC)c2)cc1O` belongs more than 5000 nM.
On the same count and under the same terms, the figure for `COc1ccc(-c2c(-c3cc(OC)c(OC)c(OC)c3)cnn2C)cc1O` is 118 nM.
